CAL PDZ FP-1 – inhibitors of human CAL PDZ peptide binding | purified CAL PDZ, TMR-peptide fluorescence polarization, 1 h | Q9HD26 | AID 602252 | 300,000 compounds, 0.92% hits | inhibition, % at 24.9 µM;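 active = mean inhibition of at least 30% with at least half of replicates also reaching 30%; inconclusive = no clear call, values can overlap the other calls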;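 also: 0% = DMSO neutral control and 100% = excess unlabeled competitor peptide PRC23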
Rtt109 Vps75 – inhibitors of Candida albicans Rtt109/Vps75 histone acetyltransferase. AID 540336. inhibition, % at 34.9 µM. 330,000 compounds, 0.16% hits. purified Rtt109/Vps75, ThioGlo CoA-SH fluorescence, 4 h;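 active = inhibition of at least 50% in every replicate; inconclusive = best replicate reaches 50% inhibition but some replicates fall short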
Target sequence (Q5AAJ8 whole entry, looked up): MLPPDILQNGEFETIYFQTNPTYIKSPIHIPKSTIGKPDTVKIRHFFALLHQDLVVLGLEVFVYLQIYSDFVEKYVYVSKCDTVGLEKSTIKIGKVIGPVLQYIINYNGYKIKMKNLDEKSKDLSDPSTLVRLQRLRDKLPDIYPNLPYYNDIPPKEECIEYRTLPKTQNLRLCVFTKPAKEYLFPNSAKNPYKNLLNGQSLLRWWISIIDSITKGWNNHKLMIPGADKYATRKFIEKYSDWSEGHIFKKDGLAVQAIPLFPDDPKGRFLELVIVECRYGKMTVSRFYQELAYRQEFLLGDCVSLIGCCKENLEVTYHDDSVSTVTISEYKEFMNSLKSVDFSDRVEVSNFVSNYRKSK
CAL PDZ FP-2 – blocks peptide binding to human CAL PDZ domain; purified CAL PDZ, TMR-peptide fluorescence polarization, 1 h; 330,000 compounds, 0.02% hits; AID 504414; Q9HD26; inhibition, % at 20 µM;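 active = highest replicate inhibition of at least 40%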;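 also: plate controls were DMSO neutral control wells for no effect and unlabeled competitor peptide control wells for full effect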
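Test system: purified CerCALP PDZ construct; Compound dosing: one concentration, 20 µM compound; Also added: TMR-labelled reporter peptide T*-PRC34 bound in PDZ groove; Read-out: inhibition from polarization loss; Controls: unlabelled peptide and DMSO controls; Signal: FP readout, S and P plane fluorescence; Incubation: 1 h at RT.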
ALR inh – inhibitors of human sulfhydryl oxidase ALR. P55789. purified ALR, DTT oxidation, H2O2 HRP-luminol luminescence. inhibition, % (concentration not given with the values). 290,000 compounds, 3.8% hits. AID 485317;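 active = mean replicate inhibition above about 79%, with every replicate also reaching it, limit read from the data; inconclusive = only one of the two criteria met; inactive = mean below limit and not every replicate reaching it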
Target sequence (P55789 whole entry, looked up): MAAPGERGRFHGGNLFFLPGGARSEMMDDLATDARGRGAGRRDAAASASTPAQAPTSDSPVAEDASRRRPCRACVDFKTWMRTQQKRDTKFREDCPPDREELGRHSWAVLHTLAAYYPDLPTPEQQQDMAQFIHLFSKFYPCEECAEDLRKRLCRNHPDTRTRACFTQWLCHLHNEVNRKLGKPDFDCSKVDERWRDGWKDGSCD
Dyrk1A ADPGlo – Dyrk1A (rat) kinase inhibition. inhibition, % at 12.5 µM. 310,000 compounds, 0.43% hits. ADP-Glo luminescence, NFATc1 peptide. Q63470; in the data active = inhibition above about 50%;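 also: plate controls were vehicle with enzyme for no effect and no enzyme for full effect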
Numbers without * were called inactive; ? = inconclusive; · = not tested or not shown. A selection: hits, their analogues and other compounds. The true share with any hit is near 4.3%.

SMILES	CAL PDZ FP-1	Rtt109 Vps75	CAL PDZ FP-2	ALR inh	Dyrk1A ADPGlo
O=C(Oc1ccc(/C=N/O)cc1)c1ccccc1Cl	0.2	·	-3.4	99.2*	12.7
CC1CC1C(=O)N(CCC1=CCCCC1)c1c(N)n(Cc2ccccc2)c(=O)[nH]c1=O (centres undefined)	-4.7	0.9	-2.1	-0.3	24.5
O=C1C[C@@H](c2ccc(O)cc2)Oc2cc(O)cc(O)c21	-0.1	-0.5	-0.8	99.6*	24.3
CC(C)Sc1cc(Cl)nc(NC(=O)Nc2ccccc2)n1	-2.9	7.9	-0.1	0.4	-12.2
Cc1ccc2cccc(S(=O)(=O)N3CCCc4ccccc43)c2n1	·	4.3	-1.0	-4.9	-2.3
O=C(c1ccc(F)cc1)C(CN1CCOCC1)c1ccccc1 (centres undefined)	-0.5	3.9	0.4	7.4	-1.3
Cc1nc(N2CCOCC2)nc2c1CCC2	0.9	-3.7	-1.2	-2.7	0.5
CC(C)CCN1C(=O)c2ccc(C(=O)Nc3ccccc3C(=O)O)cc2C1=O	1.8	-2.7	-1.7	97.6*	1.0
Cc1ccc(C2C(C#N)=C(N)Oc3n[nH]c(-c4cccs4)c32)cc1 (centres undefined)	2.2	8.6	-3.0	74.3	8.9
CC1CCCN(c2ccc(N)cc2C(N)=O)C1 (centres undefined)	3.1	·	-2.5	98.3*	4.1
CC(C)CCN1CC(=O)N2[C@@H](Cc3c([nH]c4ccccc34)C2(C)C)C1=O	61.4*	1.6	-0.2	-34.3	1.8
CN(C)c1ccc(/C=C2\SC(=O)N(CCc3nnc(N)s3)C2=O)cc1	-2.8	45.4	-3.6	97.1*	-0.4
O=C(CNS(=O)(=O)c1ccccc1)N/N=C/c1ccc(O)cc1	-1.8	2.4	-3.2	99.0*	24.4
O=C(NCCS(=O)(=O)N1CCC2(CC1)OCCO2)c1ccc(F)cc1	-2.2	-2.2	-0.5	-5.0	-4.8
O=C(CSc1n[nH]c(=O)n1Cc1ccco1)Nc1ccccc1Cl	6.8	14.2	-0.2	-4.6	·
Cn1cc([C@@H]2C[C@H]3CN(C4CCCC4)C(=O)[C@]34CCCN24)c(-c2ccccc2)n1	-3.4	-7.1	-0.3	0.1	-5.1
Cc1c(C(=O)N/N=C/c2ccc(N3CCOCC3)cc2)nc2ccccn12	·	13.4	1.1	9.6	5.1
O=C(NCCc1ccc(O)cc1)c1ccc(Cl)cc1	-0.1	-1.2	0.0	79.2*	-10.7
OC(COc1ccccc1)CN1CCCCCC1 (centres undefined)	4.9	10.8	-0.4	-21.0	6.8
Nc1ccc(SCC(=O)Nc2cccc([N+](=O)[O-])c2)cc1	-3.4	-3.9	-0.5	98.7*	·
CCOc1cc(C(=O)Nc2ccc(NC(C)=O)cc2)ccc1OCC(=O)N1CCCCC1	2.8	5.8	-0.7	-5.0	-4.5
COC(=O)c1[nH]c2c(c1C)C(=O)CC(c1cccc(OC)c1)C2 (centres undefined)	-2.6	-3.3	-2.0	-9.4	0.0
CCOC(=O)c1[nH]c(C)c(C(=O)N2CCN(c3ccc(F)cc3)CC2)c1C	0.5	4.4	-0.6	89.7*	-9.0
CN(C)n1cnc2ccsc2c1=O	-4.1	-2.0	0.3	-19.0	-0.9
CN1CCCC(CN2c3ccccc3Sc3ccccc32)C1 (centres undefined)	0.1	8.2	1.2	99.1*	0.5
SMILES	CAL PDZ FP-1	Rtt109 Vps75	CAL PDZ FP-2	ALR inh	Dyrk1A ADPGlo
Cc1oc(-c2ccccc2)cc1C(=O)Nc1cccc(/C=C\C(=O)O)c1	-3.8	6.4	-3.8	95.9*	17.8
O=C(CCNc1ccccc1)c1cccc([N+](=O)[O-])c1	-2.3	-3.2	-1.4	98.4*	9.1
C/C(=N\NC(=O)c1ccccc1)C1C2C=CC(C2)C1(C)C (centres undefined)	-0.7	1.1	-3.8	-11.8	1.8
Cc1ccc(-c2nc(CS(=O)CC(=O)NCc3ccc4c(c3)OCO4)c(C)o2)cc1 (centres undefined)	·	-3.4	0.0	98.8*	-4.4
CN(C(=O)c1ccnn1C)C1CCCN(Cc2ccccc2F)C1 (centres undefined)	44.8*	3.6	-0.5	-4.7	·
COc1cc(C(=O)N[C@H](C(=O)NC2CCCCCC2)C(C)C)cc(OC)c1OC	16.7	6.8	-0.3	-6.3	22.3
Cc1cc(SCNC(=O)c2ccccc2)nc(C(C)C)n1	·	-0.2	-0.6	98.5*	-5.9
CN(Cc1ccccc1Br)C(=O)CN1C(=O)NC2(CCCCCC2)C1=O	39.0*	-2.8	-0.4	6.4	·
CCCCn1nnnc1NCc1ccc(C)cc1	-3.0	-5.2	0.4	1.8	0.1
COc1ccc(NC(=O)CCN2CCN(S(=O)(=O)c3ccc(F)cc3)CC2)cc1	·	-9.7	-1.0	6.5	0.6
COc1cc(/C=N\NC(=O)c2c(C)nc3cc(C)ccn23)ccc1O	0.1	1.6	-0.5	96.9*	-1.1
COCCn1c(SCC(=O)c2cccc(OC)c2)nnc1-c1ccco1	1.2	8.4	0.0	93.0*	-13.0
Cc1cc(C)nc(SCCC(=O)Nc2ccccc2Cl)n1	0.6	-1.8	-0.6	1.5	·
C=CCn1c(O)c(N=NC(=O)CNC(=O)c2ccco2)c2ccccc21	-1.4	·	-2.5	-10.1	-2.7
Oc1ccc(-c2nc3ncccn3c2Nc2ccc3c(c2)OCCO3)cc1	-2.0	16.2	0.1	93.1*	-5.5
Nc1nc2ccc(C(=O)Nc3ccccc3)cc2s1	-0.2	7.4	-1.7	97.5*	8.5
COc1cc2c(CCNC(C)=O)c[nH]c2cc1O	-3.5	-14.8	0.2	80.2*	-5.1
COc1cc(OC)cc(C(=O)c2c(C)c(C#N)c3ccccn23)c1	11.2	-12.8	-0.2	·	2.6
CCOC(=O)Cc1cnc(NC(=O)CSc2nc(C(C)C)cc(=O)[nH]2)s1	0.1	-4.0	0.8	67.6	-6.3
O=C(C1CCCO1)N1CCN(C(=S)Nc2cccc(F)c2)CC1 (centres undefined)	1.2	4.6	0.2	1.7	-2.1
COc1ccc(NC(=O)C2CCN(S(=O)(=O)c3ccc(N4CCCC4=O)cc3)CC2)c(OC)c1	34.4*	0.1	-2.4	-19.1	-6.5
Cc1ccc(C(=O)c2c(NC(=O)c3cccnc3)sc3c2CCCC3)cc1	-1.0	-7.3	-1.0	94.6*	28.3
N#Cc1cc2c(cc1NC(=O)CCn1cnnn1)OCO2	-4.3	-16.4	-2.1	-11.1	3.7
O=C(CCc1c[nH]c2ccccc12)NCC1COc2ccccc2O1 (centres undefined)	-2.3	-1.2	-0.4	12.2	·
COCc1cc(C)n(CC(=O)N/N=C/c2ccc(-c3ccc(Cl)c(C(=O)O)c3)o2)c(=O)c1C#N	-0.8	2.5	-3.6	4.6	0.1

Screening data as filed in PubChem.
